ChEMBL document CHEMBL1149307, “Potent and selective farnesyl transferase inhibitors” (J Med Chem, 2004)

Legend:
[1] = Inhibition of Sprague-Dawley rat brain FTase by continuous fluorescence assay
Summary of the method: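 Enzyme source: cytosolic fraction (100 000g supernatant) of brains from male Sprague–Dawley rats aged 9–10 weeks, kept at -80 °C. Reaction: 50 mM Tris-HCl pH 7.5, 5 mM MgCl2, 10 μM ZnCl2, 5 mM DTT, 0.01% n-dodecyl-β-D-maltoside, 5.4 mg/mL cytosolic protein, 1.3 μM dansyl-CVIM, 25 μM FPP. Run at 25 °C, fluorescence (ex 340/em 505 nm) recorded 10 min. IC50 obtained by fitting ΔF/Δt versus inhibitor concentration.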

[2] = Inhibition of Sprague-Dawley rat brain GGTI by continuous fluorescence assay
Summary of the method: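 GGT-I source: rat brain cytosol (male Sprague–Dawley, 100 000g supernatant). Buffer: 50 mM Tris-HCl pH 7.5, 5 mM MgCl2, 10 μM ZnCl2, 5 mM DTT, 0.01% dodecyl maltoside, 5.4 mg/mL protein, 4 μM dansyl-GCVLL, 10 μM GGPP. Incubated at 25 °C; fluorescence followed for 10 min at ex 340/em 505 nm. IC50 taken from sigmoid fit of rate against inhibitor concentration.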

[3] = tested on: L1210; test: Growth inhibition of mouse L1210 cells by MTT assay after 72 hrs; type: functional, cell-based; conditions: L1210, 72 h
Summary of the method: (§1)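 Cells (H-Ras-transformed NIH3T3 fibroblasts; K-Ras-transformed DLD-1 colon adenocarcinoma; L-1210 leukaemia) grown in RPMI + 10% fetal calf serum. Seeded and allowed to grow 24 h, then exposed to a range of inhibitor concentrations for 72 h, 1% DMSO final. Growth read by colorimetric MTT assay; EC50 derived.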

[4] = tested on: DLD-1; test: Growth inhibition of human DLD1 cells by MTT assay after 72 hrs; type: functional, cell-based; conditions: DLD-1, 72 h; summary of the method: as §1
[5] = tested on: NIH3T3; test: Growth inhibition of H-Ras transformed […] cells by MTT assay after 72 hrs; type: functional, cell-based; conditions: Mus musculus, NIH3T3, 72 h; summary of the method: as §1

Structure (SMILES)	IC50 [1] [nM]	IC50 [2] [nM]	EC50 [3] [nM]	EC50 [4] [nM]	EC50 [5] [nM]
COC(=O)[C@H](CCSC)N(C(=O)c1ccccc1)C1CCN(Cc2cncn2Cc2ccc(C)cc2)CC1	600	–	–	–	–
CSCC[C@H](NC(=O)[C@H](Cc1ccccc1)NC[C@@H](NC[C@@H](N)CS)C(C)C)C(=O)O	34	> 5000	–	–	–
CSCC[C@H](NC(=O)c1ccc(NC(=O)[C@@H](N)CS)cc1)C(=O)O	72	> 100	–	–	–
COC(=O)[C@H](CCSC)N(Cc1ccccc1)C1CCN(Cc2cncn2Cc2ccc(C#N)cc2)CC1	2.35	> 2000	> 5000	12900	–
COC(=O)[C@H](CCSC)N(C(=O)c1ccccc1)C1CCN(Cc2cncn2Cc2ccc(OC)cc2)CC1	575	–	–	–	–
CC(C)C[C@H](NC(=O)c1ccc(NC(=O)[C@@H](N)CS)cc1-c1ccccc1)C(=O)O	56.2	12.4	–	–	–
COC(=O)[C@H](CCSC)N(C(=O)c1ccccc1)C1CCN(C(=O)C(N)CS)CC1 (stereo partly specified)	22.8	> 100	> 10000	18100	–
COC(=O)[C@H](CCSC)N(C(=O)c1ccccc1)C1CCN(Cc2cncn2Cc2ccc(C(F)(F)F)cc2)CC1	43.9	–	–	–	–

Further lines, with some results ahead:

IC50 [1] [nM]	IC50 [2] [nM]	EC50 [3] [nM]	EC50 [4] [nM]	Structure (SMILES)	EC50 [5] [nM]
397	–	–	–	COC(=O)[C@H](CCSC)N(C(=O)c1ccccc1)C1CCN(Cc2cncn2Cc2ccccc2)CC1	–
32.7	> 2000	–	–	CCC(C)[C@@H](C(=O)OC)N(C(=O)c1ccccc1)C1CCN(Cc2cncn2Cc2ccc(C#N)cc2)CC1 (stereo partly specified)	–
22	> 2000	–	–	COC(=O)[C@H](Cc1ccccc1)N(C(=O)c1ccccc1)C1CCN(Cc2cncn2Cc2ccc(C#N)cc2)CC1	–
4.6	> 2000	20	9200	COC(=O)[C@H](CCSC)N(C(=O)c1ccccc1)C1CCN(Cc2cncn2Cc2ccc(C#N)cc2)CC1	1330
10	> 2000	–	–	CSCC[C@@H](C(=O)O)N(C(=O)c1ccccc1)C1CCN(Cc2cncn2Cc2ccc(C#N)cc2)CC1	–
54.1	> 2000	–	–	N#Cc1ccc(Cn2cncc2CN2CCC(N(C(=O)c3ccccc3)[C@@H](Cc3ccccc3)C(=O)O)CC2)cc1	–
